From ChEMBL document CHEMBL1152869, “An inhibitor of FtsZ with potent and selective anti-staphylococcal activity” (Science, 2008) come the findings set out here.

Converted amounts (≈) assume the structure as drawn. The source made the active and inactive calls. No cut-off for these calls is given here.

Usually IC50 stands for the concentration that inhibits the measured activity by half. Low values mean higher potency, high ones lower potency. One may read the ED50 as the dose at which the effect has come halfway, by size or by number of responders.

For assay [1], the system named is Bacillus subtilis. Nature of the assay: Inhibition of cell division in Bacillus subtilis 168 at 50 uM by phase contrast microscopy. The class given is functional, organism-based. Conditions: subsp. subtilis str. 168.
Assay [2] is filed under the species Bos taurus. Nature of the assay: Enhancement of bovine brain tubulin polymerization at 25 uM.
The test system of assay [3] is Escherichia coli. Nature of the assay: Antibacterial activity against Escherichia coli by broth microdilution method. The class given is functional. A general note: Broth dilution looks for growth in wells or tubes with falling amounts of substance.
Assay [4] deals with Staphylococcus aureus. Nature of the assay: Antibacterial activity against Staphylococcus aureus bearing FtsZ G266S mutant by broth microdilution method. The class given is functional.
In assay [5] the test system is Bacillus subtilis. In words: Antibacterial activity against Bacillus subtilis bearing FtsZ A47P mutant by broth microdilution method. Type of assay: functional.
The test system of assay [6] is Enterococcus faecalis. In words: Antibacterial activity against Enterococcus faecalis by broth microdilution method. Type of assay: functional.
Assay [7] deals with Staphylococcus haemolyticus. In words: Antibacterial activity against Staphylococcus haemolyticus by broth microdilution method. The class given is functional.
The test system of assay [8] is Staphylococcus aureus. Nature of the assay: Antibacterial activity against Staphylococcus aureus Smith ATCC 19636 in CD1 mouse septicemia model assessed as survival at 30 mg/kg, sc after 7 days relative to control. Type of assay: functional. As to conditions: 168 h, route subcutaneous. A digest of the protocol: (§1)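 At 1 h post-infection they received a single SC or IV dose of 3, 10 or 30 mg/kg. Controls were vehicle only and vancomycin 3 mg/kg by the same route. Mortality was recorded daily for 7 days, and ED50 was derived from dose-dependent survival.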

Assay [9] concerns Staphylococcus aureus. In words: Inhibition of cell division in Staphylococcus aureus ATCC 29213 assessed as enlargement of cells at 2 ug/ml within 2 hrs by phase contrast microscopy. Type of assay: functional, organism-based. The method in brief: (§2)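 S. aureus ATCC 29213 cells grown with or without compound at 2 μg/ml; cell morphology examined by phase-contrast microscopy.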

Assay [10] concerns Streptococcus pneumoniae. Nature of the assay: Antibacterial activity against Streptococcus pneumoniae by broth microdilution method. The class given is functional.
The test system of assay [11] is Staphylococcus aureus. Nature of the assay: Inhibition of cell division in Staphylococcus aureus ATCC 29213 assessed as enlargement of cells at 2 ug/ml by phase contrast microscopy. The class given is functional, organism-based. A digest of the protocol: as §2
For assay [12], the system named is Haemophilus influenzae. In words: Antibacterial activity against Haemophilus influenzae by broth microdilution method. Type of assay: functional.
The test system of assay [13] is Staphylococcus aureus. Nature of the assay: Antibacterial activity against Staphylococcus aureus bearing FtsZ G196A mutant by broth microdilution method. Type of assay: functional.
In assay [14] the test system is Staphylococcus aureus. In words: Antibacterial activity against multidrug-resistant Staphylococcus aureus by broth microdilution method. The class given is functional.
Assay [15] relates to Staphylococcus aureus. Nature of the assay: Bactericidal activity against Staphylococcus aureus ATCC 29213 assessed as logarithmic reduction in viable cell numbers at >= MIC after 24 hrs. Type of assay: functional.
The test system of assay [16] is Staphylococcus aureus. In words: Antibacterial activity against Staphylococcus aureus bearing FtsZ R191P mutant by broth microdilution method. Type of assay: functional.
Assay [17] has as its target T1, Cell division protein FtsZ (Bacillus subtilis (strain 168)) (UniProt P17865).
T1 sequence (whole entry): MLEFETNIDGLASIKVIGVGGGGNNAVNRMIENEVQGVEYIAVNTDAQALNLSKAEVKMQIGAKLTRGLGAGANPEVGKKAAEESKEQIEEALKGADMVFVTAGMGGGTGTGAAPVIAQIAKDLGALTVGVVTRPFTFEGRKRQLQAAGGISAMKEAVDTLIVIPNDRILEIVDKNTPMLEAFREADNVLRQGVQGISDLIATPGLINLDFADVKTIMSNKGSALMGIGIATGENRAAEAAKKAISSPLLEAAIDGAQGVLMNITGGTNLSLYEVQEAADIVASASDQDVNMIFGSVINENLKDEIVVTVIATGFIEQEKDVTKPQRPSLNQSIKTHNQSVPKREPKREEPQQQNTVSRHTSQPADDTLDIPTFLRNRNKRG
Nature of the assay: Inhibition of GFP-FtsZ localization in Bacillus subtilis 2020 assessed as protein mislocalization to assemble into cytokinetic ring at 8 ug/ml by florescence microscopy. The method in brief: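 B. subtilis 2020 carrying gfp-ftsZ cultured with or without compound at 8 μg/ml; FtsZ localization visualized by fluorescence microscopy.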

Assay [18] relates to Pseudomonas aeruginosa. In words: Antibacterial activity against Pseudomonas aeruginosa by broth microdilution method. Type of assay: functional.
Assay [19] has as its system Staphylococcus aureus. Nature of the assay: Antibacterial activity against Staphylococcus aureus bearing FtsZ V214F mutant by broth microdilution method. The class given is functional.
The test system of assay [20] is Bacillus subtilis. Nature of the assay: Antibacterial activity against Bacillus subtilis by broth microdilution method. The class given is functional.
Assay [21] concerns Staphylococcus aureus. In words: Antibacterial activity against Staphylococcus aureus bearing FtsZ N263K mutant by broth microdilution method. The class given is functional.
For assay [22], the system named is Staphylococcus warneri. In words: Antibacterial activity against Staphylococcus warneri by broth microdilution method. The class given is functional.
Assay [23] deals with Staphylococcus saprophyticus. Nature of the assay: Antibacterial activity against Staphylococcus saprophyticus by broth microdilution method. The class given is functional.
Assay [24] addresses T2, Cell division protein FtsZ (Staphylococcus aureus) (UniProt P0A031).
T2 sequence (whole entry): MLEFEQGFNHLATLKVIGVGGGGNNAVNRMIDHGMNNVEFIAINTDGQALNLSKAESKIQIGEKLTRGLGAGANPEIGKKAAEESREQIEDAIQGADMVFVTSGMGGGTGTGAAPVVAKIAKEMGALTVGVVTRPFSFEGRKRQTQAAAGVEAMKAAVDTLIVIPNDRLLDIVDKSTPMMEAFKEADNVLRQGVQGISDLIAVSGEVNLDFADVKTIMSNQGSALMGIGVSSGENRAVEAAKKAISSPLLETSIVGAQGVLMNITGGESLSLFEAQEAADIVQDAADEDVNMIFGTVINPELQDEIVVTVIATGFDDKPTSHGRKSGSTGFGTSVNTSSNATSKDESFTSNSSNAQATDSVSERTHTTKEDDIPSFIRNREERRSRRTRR
In words: (§3) Inhibition of Staphylococcus aureus FtsZ GTPase activity. The method in brief: (§4)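 S. aureus FtsZ cloned, overexpressed and purified; in vitro GTPase activity measured across a compound concentration series; IC50 derived from concentration-dependent inhibition.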

The target in assay [25] is T3, Cell division protein FtsZ (Staphylococcus aureus, UniProt P0A031).
T3 sequence (P0A031 whole entry): T2 sequence (whole entry)
The description is as §3. A digest of the protocol: as §4

Assay [26] is filed under the species Bos taurus. Nature of the assay: Inhibition of bovine brain tubulin polymerization at 64 ug/ml.
For assay [27], the system named is Staphylococcus lugdunensis. Nature of the assay: Antibacterial activity against Staphylococcus lugdunensis by broth microdilution method. Type of assay: functional.
The test system of assay [28] is Staphylococcus aureus. In words: Antibacterial activity against Staphylococcus aureus bearing FtsZ G193D mutant by broth microdilution method. The class given is functional.
Assay [29] concerns HepG2. In words: Cytotoxicity against human HepG2 cells. Type of assay: cell-based.
For assay [30], the system named is Staphylococcus aureus. In words: Bactericidal activity against Staphylococcus aureus ATCC 29213 assessed as reduction in cell viability at 2 ug/ml within 24 hrs by serial dilution method.
The test system of assay [31] is Bacillus subtilis. In words: Antibacterial activity against Bacillus subtilis bearing FtsZ V307R mutant by broth microdilution method. The class given is functional.
The test system of assay [32] is Staphylococcus aureus. In words: Antibacterial activity against Staphylococcus aureus Smith ATCC 19636 in sc dosed CD1 mouse septicemia model assessed as survival after 7 days. Type of assay: functional. The method in brief: as §1
The subject of assay [33] is Staphylococcus aureus. Nature of the assay: Antibacterial activity against Staphylococcus aureus Smith ATCC 19636 in CD1 mouse septicemia model assessed as survival at 30 mg/kg, iv after 7 days relative to control. Conditions: 168 h. Type of assay: functional. The method in brief:
as §1

The test system of assay [34] is Saccharomyces cerevisiae. In words: Antifungal activity against Saccharomyces cerevisiae by broth microdilution method. The class given is functional.
The subject of assay [35] is Staphylococcus aureus. In words: Antibacterial activity against Staphylococcus aureus by broth microdilution method. Type of assay: functional.
Assay [36] concerns Staphylococcus aureus. Nature of the assay: Antibacterial activity against methicillin-resistant Staphylococcus aureus by broth microdilution method. The class given is functional.
For assay [37], the system named is Staphylococcus epidermidis. In words: Antibacterial activity against Staphylococcus epidermidis by broth microdilution method. Type of assay: functional.
Assay [38] has as its system Bacillus subtilis. In words: Inhibition of cell division in Bacillus subtilis 168 assessed as elongation of cells at 2 ug/ml by phase contrast microscopy. The class given is functional, organism-based. As to conditions: subsp. subtilis str. 168. A digest of the protocol:
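B. subtilis 168 cells grown with or without compound at 2 μg/ml; cell morphology examined by phase-contrast microscopy.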

For assay [39], the system named is Staphylococcus aureus. In words: Antibacterial activity against Staphylococcus aureus Smith ATCC 19636 in iv dosed CD1 mouse septicemia model assessed as survival after 7 days. Type of assay: functional. A digest of the protocol: as §1
Assay [40] concerns Staphylococcus aureus. In words: Antibacterial activity against Staphylococcus aureus Smith ATCC 19636 in ip dosed CD1 mouse septicemia model assessed as survival administered 1 hr postinfection measured after 7 days. Type of assay: functional.
The subject of assay [41] is Bacillus subtilis. Nature of the assay: Antibacterial activity against Bacillus subtilis bearing FtsZ G196A mutant by broth microdilution method. The class given is functional.
The species named for assay [42] is Bos taurus. Nature of the assay: Enhancement of bovine brain tubulin polymerization at 64 ug/ml.
Assay [43] has as its system Staphylococcus hominis. In words: Antibacterial activity against Staphylococcus hominis by broth microdilution method. Type of assay: functional.
In assay [44] the test system is Bacillus subtilis. Nature of the assay: Antibacterial activity against Bacillus subtilis bearing FtsZ V307H mutant by broth microdilution method. Type of assay: functional.

Consider `CC(=O)O[C@H]1C(=O)[C@@]2(C)[C@H]([C@H](OC(=O)c3ccccc3)[C@]3(O)C[C@H](OC(=O)[C@H](O)[C@@H](NC(=O)c4ccccc4)c4ccccc4)C(C)=C1C3(C)C)[C@]1(OC(C)=O)CO[C@@H]1C[C@@H]2O`, for which, in assay [1], the outcome was inactive. Also, the outcome in [2] was Active.
On to `NC(=O)c1c(F)ccc(OCc2nc3cc(Cl)cnc3s2)c1F`, for which the MIC in assay [3] was above 64 µg/mL; in assay [4] it was above 512 µg/mL; in assay [5] it was 1 µg/mL (≈ 2.81 µM); in assay [6] it was above 64 µg/mL; in [7] it was 0.5 µg/mL (≈ 1.41 µM); in assay [10], above 64 µg/mL. The MIC is above 64 µg/mL in assay [12]; above 512 µg/mL in assay [13]; 1 µg/mL (≈ 2.81 µM) in assay [14]; above 512 µg/mL in assay [16]; above 64 µg/mL in [18]; above 512 µg/mL in assay [19]. Moreover, the MIC in assay [20] was 0.5 µg/mL (≈ 1.41 µM); in assay [21], above 512 µg/mL; in [22], 1 µg/mL (≈ 2.81 µM); in [23] it was 1 µg/mL (≈ 2.81 µM); in assay [27] it was 1 µg/mL (≈ 2.81 µM); in assay [28], above 512 µg/mL. In addition, the MIC in assay [31] was 8 µg/mL (≈ 22.5 µM); in assay [34], above 64 µg/mL; in assay [35] it was 1 µg/mL (≈ 2.81 µM); in [36], 1 µg/mL (≈ 2.81 µM); in assay [37] it was 1 µg/mL (≈ 2.81 µM); in assay [41], above 64 µg/mL. The MIC turned out to be 1 µg/mL (≈ 2.81 µM) in assay [43] and 2 µg/mL (≈ 5.62 µM) in assay [44]. The survival at 30 mg/kg in assay [8] and in assay [33] was 100% each time. Besides, the outcome in assay [9], in assay [11], in assay [17], in assay [30] and in assay [38] was Active. In addition, the Activity is above 3 in assay [15], “Dose-dependent effect” in assay [24], “Dose-dependent effect” in assay [32] and “Dose-dependent effect” in [39]. Moreover, the IC50 in assay [25] was 155 nM; in assay [29] it was above 64 µg/mL. The result in assay [26] and in assay [42] was inactive. The values for the 50% effective dose (ED50) in [32] (168 h), in assay [39] (168 h) and in [40] were 7.3 mg/kg, 10.2 mg/kg and 3.1 mg/kg, respectively.
As for `COc1cccc(C(N)=O)c1`, the MIC in assay [5] was above 8190 µg/mL; in assay [20] it was 2050 µg/mL (≈ 13500 µM); in [31] it was above 8190 µg/mL; in [35] it was 2050 µg/mL (≈ 13500 µM); in assay [41], 1020 µg/mL (≈ 6770 µM); in [44], 4100 µg/mL (≈ 27100 µM).
